According to ChEMBL document CHEMBL1138521, “Discovery of 4-(5-(4-chlorophenyl)-2-methyl-3-propionyl-1H-pyrrol-1-yl)benzenesulfonamide (A-867744) as a novel positive allosteric modulator of the alpha7 nicotinic acetylcholine receptor” (J Med Chem, 2009):
Each block holds one compound with its values, some of them ahead of it. Activity calls are given as the source filed them. The calls are words filed in the database; no cut-off is given here.

Columns and labels:
[1] = molecular target: T1, Neuronal acetylcholine receptor subunit alpha-7 (Homo sapiens, UniProt P36544); assay: Allosteric modulator activity at alpha7 nAChR in human IMR32 cells assessed as stimulation of agonist-induced intracellular calcium level by FLIPR assay; format: functional, cell-based, IMR-32
T1 sequence (P36544 whole entry): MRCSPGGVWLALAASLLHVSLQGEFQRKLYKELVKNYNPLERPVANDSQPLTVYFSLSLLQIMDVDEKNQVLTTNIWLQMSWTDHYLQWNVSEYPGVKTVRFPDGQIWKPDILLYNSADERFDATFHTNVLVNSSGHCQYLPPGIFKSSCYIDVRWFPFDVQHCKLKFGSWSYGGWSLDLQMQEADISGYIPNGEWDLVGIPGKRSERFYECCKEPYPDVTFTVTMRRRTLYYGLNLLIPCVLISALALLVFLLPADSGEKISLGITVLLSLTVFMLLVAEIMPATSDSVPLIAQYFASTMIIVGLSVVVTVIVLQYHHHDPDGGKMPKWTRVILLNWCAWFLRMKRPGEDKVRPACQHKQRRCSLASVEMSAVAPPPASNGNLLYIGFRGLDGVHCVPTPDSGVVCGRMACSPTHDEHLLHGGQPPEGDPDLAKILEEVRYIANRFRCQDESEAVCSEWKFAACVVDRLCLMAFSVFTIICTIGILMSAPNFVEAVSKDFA
Outline: (§1)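 IMR-32 human neuroblastoma cells (endogenous α7) on poly-D-lysine plates, loaded with calcium-4 no-wash dye in NMDG buffer (10 mM HEPES pH 7.4, 10 mM CaCl2) 1 h at 25 °C. Peak fluorescence over baseline, normalized to maximum; EC50 from 2–5 experiments in duplicate.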

[2] = molecular target: T1, Neuronal acetylcholine receptor subunit alpha-7; assay: Allosteric modulator activity at alpha7 nAChR in human IMR32 cells assessed as stimulation of agonist-induced intracellular calcium level by FLIPR assay relative to 1-(5-chloro-2,4-dimethoxyphenyl)-3-(5-methylisoxazol-3-yl)urea; format: functional, cell-based; details: IMR-32; outline: as §1
[3] = Metabolic stability in rat liver microsomes assessed as compound remaining after 30 mins; format: ADME, Microsome; details: read-out: Stability
Outline: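 Microsomes prewarmed 10 min at 37 °C; reaction started with compound (1 µM final) and NADPH (1 mM final) at 0.5 mg/mL protein, in triplicate. Sampled at 0, 10, 20 and 30 min; stopped with acetonitrile/methanol containing warfarin internal standard; centrifuged supernatant analysed by HPLC-MS.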

[4] = Plasma clearance in dog at 0.5 umol/kg, iv; format: ADME, organism-based, Canis lupus familiaris
Rattus norvegicus [5] = assay: Plasma concentration Sprague-Dawley rat at 3 mg/kg; format: ADME, organism-based; design: dose 3 mg/kg; details: in vivo
Outline: (§2)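 Anesthetized rat cardiovascular assay at 3, 10 and 30 mg/kg, with plasma concentrations measured alongside mean arterial pressure, heart rate, contractility and peripheral vascular resistance.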

[6] = Cmax in monkey at 1 umol/kg, po; format: ADME, organism-based, Macaca mulatta; design: dose 1 umol/kg, route oral; details: rhesus monkey, in vivo
[7] = molecular target: Neuronal acetylcholine receptor; alpha3/beta4 (Homo sapiens) (UniProt P30926+P32297); assay: Activity at human recombinant alpha3beta4 nAChR expressed in HEK293 cells assessed as potentiation of nicotine-evoked calcium transients up to 30 uM; format: cell-based
Brain [8] = assay: Drug level in brain of DBA/2 mouse model of sensory gating deficits at 10 umol/kg, ip; format: functional, tissue-based
Outline: (§3)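 DBA/2 mice dosed ip at 0.1, 1.0 or 10.0 µmol/kg in vehicle of 5% DMSO and 5% Solutol in PBS; brain concentration reported in ng/g.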

[9] = Half life in dog at 0.5 umol/kg, iv; format: ADME, organism-based, Canis lupus familiaris; details: in vivo
Rattus norvegicus [10] = assay: Plasma concentration Sprague-Dawley rat at 30 mg/kg; format: ADME, organism-based; design: dose 30 mg/kg; details: in vivo; outline: as §2
[11] = Oral bioavailability in monkey at 1 umol/kg; format: ADME, organism-based, Macaca mulatta; details: rhesus monkey, in vivo
[12] = Oral bioavailability in dog at 1 umol/kg; format: ADME, organism-based, Canis lupus familiaris; details: in vivo
Mus musculus = assay: Improvement in gating deficits in DBA/2 mouse model of sensory gating deficits assessed as reduction in ratio of response to test stimulus relative to preceding response to conditioning stimulus at 0.1 to 10 umol/kg, ip by paired auditory stimulus paradigm assay; format: functional, organism-based
Outline: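 DBA/2 mice (16–20 g) implanted with hippocampal CA3 EEG electrodes under ketamine/xylazine/acepromazine, ≥4 days recovery. Dosed ip in 5% DMSO/5% Solutol in PBS immediately before recording; 120 paired 5 ms white-noise bursts 0.5 s apart over 30 min. N40 amplitude T:C ratio. Within-subjects random-order crossover with vehicle, ≥72 h apart; mean ± SEM, one-way ANOVA with Newman-Keuls test.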

Brain [13] = assay: Drug level in brain of DBA/2 mouse model of sensory gating deficits at 0.1 umol/kg, ip; format: functional, tissue-based; outline: as §3
[14] = Cmax in rat at 2 umol/kg, po; format: ADME, organism-based; design: dose 2 umol/kg, route oral; details: in vivo
[15] = molecular target: Neuronal acetylcholine receptor subunit alpha-7 (Rattus norvegicus) (UniProt Q05941); assay: Modulator activity at alpha7 nAChR in rat neonatal cortical neurons assessed as enhancement of (R)-4-chloro-N-(quinuclidin-8-yl)benzamide-induced calcium flux response at 5 uM by FLIPR assay
Chain of Neuronal acetylcholine receptor subunit alpha-7 (Rattus norvegicus) (Q05941 whole entry): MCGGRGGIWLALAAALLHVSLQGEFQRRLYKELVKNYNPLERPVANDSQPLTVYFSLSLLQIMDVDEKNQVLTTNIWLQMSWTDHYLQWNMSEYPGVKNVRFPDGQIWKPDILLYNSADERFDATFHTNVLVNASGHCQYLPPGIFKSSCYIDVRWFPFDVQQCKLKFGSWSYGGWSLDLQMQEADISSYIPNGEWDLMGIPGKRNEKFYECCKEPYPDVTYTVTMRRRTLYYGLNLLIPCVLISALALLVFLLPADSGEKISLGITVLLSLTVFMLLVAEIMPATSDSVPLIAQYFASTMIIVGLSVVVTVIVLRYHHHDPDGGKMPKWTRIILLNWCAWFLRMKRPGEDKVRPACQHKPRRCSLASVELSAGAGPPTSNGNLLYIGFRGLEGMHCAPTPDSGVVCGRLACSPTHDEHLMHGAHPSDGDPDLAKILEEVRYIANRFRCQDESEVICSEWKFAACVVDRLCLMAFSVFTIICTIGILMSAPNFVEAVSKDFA
Outline: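 Primary neonatal rat cortical neurons cultured on poly-D-lysine plates (10000 cells/well), assayed 3 days after plating. Calcium-3 dye in HBSS with 20 mM HEPES. After 10 s baseline, modulator added for 3–5 min, then agonist. Peak fluorescence increase over baseline in RFU, normalized to maximal value.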

[16] = Plasma clearance in monkey at 0.5 umol/kg, iv; format: ADME, organism-based, Macaca mulatta; details: rhesus monkey
[17] = Half life in rat at 2 umol/kg, iv; format: ADME, organism-based; details: in vivo
[18] = Plasma clearance in rat at 2 umol/kg, iv; format: ADME, organism-based
Brain [19] = assay: Drug level in brain of DBA/2 mouse model of sensory gating deficits at 1 umol/kg, ip; format: functional, tissue-based; outline: as §3
[20] = molecular target: Neuronal acetylcholine receptor; alpha4/beta2 (Homo sapiens) (UniProt P17787+P43681); assay: Activity at human recombinant alpha4beta2 nAChR expressed in HEK293 cells assessed as potentiation of nicotine-evoked calcium transients up to 30 uM; format: cell-based
[21] = Cmax in dog at 1 umol/kg, po; format: ADME, organism-based, Canis lupus familiaris; design: dose 1 umol/kg, route oral; details: in vivo
Oocyte [22] = assay: Modulator activity at alpha7 nAChR in Xenopus laevis oocytes cells assessed as activation of electric currents at 0.1 nM to 10 uM at -60 mV by two-electrode voltage clamp technique; format: cell-based
Outline: (§4)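 Xenopus oocytes, collagenase-defolliculated, injected with ~20–25 ng α7 nAChR cRNA, kept at 18 °C and used 2–7 days later. Two-electrode voltage clamp at −60 mV, room temperature, in Ba2+-OR2 with 0.5 µM atropine. Modulator applied ≥60 s before 1 s application of 100 µM ACh. Apparent peak current expressed as percent of 100 µM ACh response; sigmoidal variable-slope fit.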

[23] = Volume of distribution at steady state in rat at 2 umol/kg, iv; format: ADME, organism-based; details: in vivo, read-out: Vdss
Rattus norvegicus [24] = assay: Plasma concentration Sprague-Dawley rat at 10 mg/kg; format: ADME, organism-based; design: dose 10 mg/kg; details: in vivo; outline: as §2
[25] = Volume of distribution at steady state in monkey at 0.5 umol/kg, iv; format: ADME, organism-based, Macaca mulatta; details: rhesus monkey, in vivo, read-out: Vdss
[26] = Half life in monkey at 0.5 umol/kg, iv; format: ADME, organism-based, Macaca mulatta; details: rhesus monkey, in vivo
[27] = Volume of distribution at steady state in dog at 0.5 umol/kg, iv; format: ADME, organism-based, Canis lupus familiaris; details: in vivo, read-out: Vdss
Oocyte [28] = assay: Modulator activity at alpha7 nAChR in Xenopus laevis oocytes cells assessed as enhancement of acetylcholine-evoked electric currents at -60 mV by two-electrode voltage clamp technique; format: cell-based; outline: as §4
[29] = Oral bioavailability in rat at 2 umol/kg; format: ADME, organism-based; details: in vivo
Oocyte [30] = assay: Modulator activity at alpha7 nAChR in Xenopus laevis oocytes cells assessed as decay of acetylcholine-evoked electric current response at -60 mV by two-electrode voltage clamp technique; format: cell-based; outline: as §4

remaining at 0.5 h [3]: 64%
SMILES: CC(=O)c1cc(-c2ccc(Cl)cc2)n(-c2ccc(S(N)(=O)=O)cc2)c1C

clearance [4]: 18.3 mL/min/kg
Cp (Rattus norvegicus [5]): 1000 ng/mL
Cmax [6]: 17 ng/mL
Activity [7]: inactive
remaining at 0.5 h [3]: 96%
half-life [9]: 1.3 h
Cp (Rattus norvegicus [10]): 12400 ng/mL
bioavailability [11]: 68%
bioavailability [12]: 55%
Cmax [14]: 41 ng/mL
Activity [15]: Active
clearance [16]: 41.7 mL/min/kg
half-life [17]: 1.7 h
clearance [18]: 35 mL/min/kg
Activity [20]: inactive
Cmax [21]: 87 ng/mL
Vd [23]: 4.6 L/kg
Cp (Rattus norvegicus [24]): 5000 ng/mL
Vd [25]: 2.8 L/kg
half-life [26]: 1 h
Vd [27]: 1.7 L/kg
bioavailability [29]: 83%
SMILES: CCC(=O)c1cc(-c2ccc(Cl)cc2)n(-c2ccc(S(N)(=O)=O)cc2)c1C
Drug uptake (Brain [8]): 140 ng/g
Activity (Mus musculus): Active
Drug uptake (Brain [13]): 2 ng/g
Drug uptake (Brain [19]): 15 ng/g
Activity (Oocyte [22]): inactive
Activity (Oocyte [28]): Dose-dependent effect
Activity (Oocyte [30]): Active

remaining at 0.5 h [3]: 3%
SMILES: CCOC(=O)c1cc(-c2ccc(Cl)cc2)n(-c2ccc(S(N)(=O)=O)cc2)c1C

EC50 [1]: > 30 µM
Efficacy [2]: 3%
SMILES: CCN(C)C(=O)c1cc(-c2ccc(Cl)cc2)n(-c2ccc(S(N)(=O)=O)cc2)c1C

EC50 [1]: > 30 µM
Efficacy [2]: 4%
SMILES: Cc1c(C(=O)N(C)C)cc(-c2ccc(Cl)cc2)n1-c1ccc(S(N)(=O)=O)cc1

remaining at 0.5 h [3]: 58%
EC50 [1]: 3.6 µM
Efficacy [2]: 11%
SMILES: CCCN(CCO)C(=O)c1cc(-c2ccc(Cl)cc2)n(-c2ccc(S(N)(=O)=O)cc2)c1C

The next lines start with the compound.

SMILES: Cc1c(C(=O)N2CCOCC2)cc(-c2ccc(Cl)cc2)n1-c1ccc(S(N)(=O)=O)cc1
EC50 [1]: > 30 µM
Efficacy [2]: 5%

SMILES: Cc1c(C(=O)N2CCCC2)cc(-c2ccc(Cl)cc2)n1-c1ccc(S(N)(=O)=O)cc1
remaining at 0.5 h [3]: 31%
EC50 [1]: 9.4 µM
Efficacy [2]: 57%

SMILES: COc1ccc(F)cc1C(=O)c1cc(-c2ccc(Cl)cc2)n(-c2ccc(S(N)(=O)=O)cc2)c1C
remaining at 0.5 h [3]: 45%
EC50 [1]: 10.5 µM
Efficacy [2]: 26%

SMILES: Cc1c(C(=O)c2ccc(Cl)cc2)cc(-c2ccc(Cl)cc2)n1-c1ccc(S(N)(=O)=O)cc1
EC50 [1]: > 30 µM
Efficacy [2]: 5%

SMILES: Cc1ccc(C(=O)c2cc(-c3ccc(Cl)cc3)n(-c3ccc(S(N)(=O)=O)cc3)c2C)cc1
EC50 [1]: > 30 µM
Efficacy [2]: 7%

SMILES: Cc1c(C(=O)N2CCCCC2)cc(-c2ccc(Cl)cc2)n1-c1ccc(S(N)(=O)=O)cc1
EC50 [1]: > 30 µM
Efficacy [2]: 11%

SMILES: Cc1c(C(=O)CC(C)C)cc(-c2ccc(Cl)cc2)n1-c1ccc(S(N)(=O)=O)cc1
remaining at 0.5 h [3]: 44%
EC50 [1]: 3.9 µM
Efficacy [2]: 74%

SMILES: Cc1c(C(=O)O)cc(-c2ccc(Cl)cc2)n1-c1ccc(S(N)(=O)=O)cc1
EC50 [1]: > 30 µM
Efficacy [2]: 8%

SMILES: Cc1c(C(=O)C2CC2)cc(-c2ccc(Cl)cc2)n1-c1ccc(S(N)(=O)=O)cc1
remaining at 0.5 h [3]: 92%
EC50 [1]: 4.9 µM
Efficacy [2]: 25%

SMILES: Cc1c(C(=O)N(C)C(C)C)cc(-c2ccc(Cl)cc2)n1-c1ccc(S(N)(=O)=O)cc1
EC50 [1]: > 30 µM
Efficacy [2]: 8%

SMILES: CCOC(=O)c1cc(-c2ccc(Br)cc2)n(-c2ccc(S(N)(=O)=O)cc2)c1C
remaining at 0.5 h [3]: 2%
EC50 [1]: 2.6 µM
Efficacy [2]: 20%

SMILES: Cc1cc(C(=O)c2cc(-c3ccc(Cl)cc3)n(-c3ccc(S(N)(=O)=O)cc3)c2C)ccc1Cl
remaining at 0.5 h [3]: 38%
EC50 [1]: 4.88 µM
Efficacy [2]: 9%
